Assay results from ChEMBL document CHEMBL3232915, “Discovery, optimization, and characterization of novel D2 dopamine receptor selective antagonists” (J Med Chem, 2014).
Each block holds one molecule with its values, some of them ahead of it.

Experiments:
D(2) dopamine receptor [1] = target: T1, D(2) dopamine receptor (Homo sapiens, UniProt P14416); test: Antagonist activity at D2 receptor (unknown origin) expressed in Flp-In TREx 293 cells coexpressing chimeric Gqi5 protein assessed as calcium accumulation by Fluo-8AM dye based fluorescence analysis; format: functional, cell-based
T1 sequence (P14416 whole entry): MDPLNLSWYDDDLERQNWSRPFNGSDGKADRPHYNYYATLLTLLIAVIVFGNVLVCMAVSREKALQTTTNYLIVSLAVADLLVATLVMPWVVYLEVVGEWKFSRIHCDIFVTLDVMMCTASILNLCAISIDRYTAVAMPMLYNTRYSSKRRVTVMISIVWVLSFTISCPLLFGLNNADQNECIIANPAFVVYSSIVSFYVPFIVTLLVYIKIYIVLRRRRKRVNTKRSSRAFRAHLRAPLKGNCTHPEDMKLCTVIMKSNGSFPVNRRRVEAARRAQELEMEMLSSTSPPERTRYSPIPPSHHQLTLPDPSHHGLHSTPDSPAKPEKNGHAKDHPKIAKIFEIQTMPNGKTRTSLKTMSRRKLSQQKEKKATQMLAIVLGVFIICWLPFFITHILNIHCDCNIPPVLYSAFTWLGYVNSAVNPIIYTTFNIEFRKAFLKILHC

D(2) dopamine receptor [2] = target: T1, D(2) dopamine receptor; test: Antagonist activity at ProLink-tagged D2 receptor (unknown origin) expressed in CHO cells assessed as inhibition of dopamine-stimulated beta-arrestin binding treated for 90 mins prior to dopamine challenge by PathHunter DiscoveRx assay; format: cell-based
D(3) dopamine receptor [3] = target: T2, D(3) dopamine receptor (Homo sapiens, UniProt P35462); test: Antagonist activity at ProLink-tagged D3 receptor (unknown origin) expressed in CHO cells assessed as inhibition of dopamine-stimulated beta-arrestin binding treated for 90 mins prior to dopamine challenge by PathHunter DiscoveRx assay; format: cell-based
T2 sequence (P35462 whole entry): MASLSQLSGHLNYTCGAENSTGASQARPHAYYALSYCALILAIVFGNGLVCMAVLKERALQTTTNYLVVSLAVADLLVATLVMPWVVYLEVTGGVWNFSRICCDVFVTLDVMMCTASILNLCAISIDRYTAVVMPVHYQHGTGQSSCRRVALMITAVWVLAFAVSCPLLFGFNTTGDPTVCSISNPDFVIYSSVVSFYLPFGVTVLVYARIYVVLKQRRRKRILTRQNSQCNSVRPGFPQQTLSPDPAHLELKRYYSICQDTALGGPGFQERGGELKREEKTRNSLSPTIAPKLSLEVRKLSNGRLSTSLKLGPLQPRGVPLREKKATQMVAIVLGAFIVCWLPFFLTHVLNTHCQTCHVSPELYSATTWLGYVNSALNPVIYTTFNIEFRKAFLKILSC

D(2) dopamine receptor [4] = target: T1, D(2) dopamine receptor; test: Displacement of [3H]methylspiperone from human D2L receptor expressed in HEK cell membrane after 90 mins by scintillation counting analysis; format: cell membranes, HEK293
D(3) dopamine receptor [5] = target: T2, D(3) dopamine receptor; test: Displacement of [3H]methylspiperone from human D3 receptor expressed in HEK293 cell membrane after 90 mins by scintillation counting analysis; format: cell membranes
CHO = test: Ratio of AC50 for ProLink-tagged D3 receptor (unknown origin) expressed in CHO cells to AC50 for ProLink-tagged D2 receptor (unknown origin) expressed in CHO cells by beta-arrestin assay; format: cell-based; conditions: Homo sapiens
HEK293 = test: Ratio of Ki for human D3 receptor expressed in HEK293 cell membrane to Ki for human D2L receptor expressed in HEK cell membrane; format: cell-based
Outline: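 Competition binding with [3H]methylspiperone on membranes from stable HEK cells. […] Incubation 90 min at room temperature in EBSS with sodium metabisulfite, nonspecific binding with 4 µM (+)-butaclamol, then GF/C filtration and scintillation counting. Ki from IC50 via Cheng–Prusoff.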

SMILES: CCN1C(=O)c2ccccc2[S@+]([O-])c2ccc(C(=O)N[C@H](C)c3ccc(Br)cc3)cc21
- AC50 (D(2) dopamine receptor [1]): 223 nM
- AC50 (D(2) dopamine receptor [2]): 1290 nM
- AC50 (D(3) dopamine receptor [3]): 9130 nM
- Ki (D(2) dopamine receptor [4]): 530 nM
- Ki (D(3) dopamine receptor [5]): 880 nM
- Ratio (CHO): 7.1
- Ratio Ki (HEK293): 1.7

SMILES: CCN1C(=O)c2ccccc2[S+]([O-])c2ccc(C(=O)NCc3cc(OC)c(OC)c(OC)c3)cc21 (racemic)
- AC50 (D(2) dopamine receptor [1]): 1770 nM

SMILES: CCN1C(=O)c2ccccc2[S+]([O-])c2ccc(NC(=O)Cc3ccc(OC)cc3)cc21 (racemic)
- AC50 (D(2) dopamine receptor [1]): 705 nM

SMILES: CN1C(=O)c2ccccc2[S+]([O-])c2ccc(C(=O)NCc3cccc(Cl)c3)cc21 (racemic)
- AC50 (D(2) dopamine receptor [1]): 281 nM

SMILES: CN1C(=O)c2ccccc2[S@+]([O-])c2ccc(C(=O)NCc3cccnc3)cc21
- AC50 (D(2) dopamine receptor [1]): 445 nM
- AC50 (D(2) dopamine receptor [2]): 2890 nM
- AC50 (D(3) dopamine receptor [3]): 14500 nM
- Ki (D(2) dopamine receptor [4]): 310 nM
- Ki (D(3) dopamine receptor [5]): 21000 nM
- Ratio (CHO): 5
- Ratio Ki (HEK293): 70

SMILES: CCN1C(=O)c2ccccc2[S+]([O-])c2ccc(NC(=O)Cc3ccc(F)cc3)cc21 (racemic)
- AC50 (D(2) dopamine receptor [1]): 223 nM

SMILES: CCN1C(=O)c2ccccc2S(=O)(=O)c2ccc(C(=O)NCc3ccc(OC)cc3)cc21
- AC50 (D(2) dopamine receptor [1]): > 77000 nM

SMILES: CN1C(=O)c2ccccc2[S@+]([O-])c2ccc(C(=O)NCc3ccc(Cl)cc3)cc21
- AC50 (D(2) dopamine receptor [1]): 280 nM
- AC50 (D(2) dopamine receptor [2]): 2890 nM
- AC50 (D(3) dopamine receptor [3]): 10200 nM
- Ratio (CHO): 4.5

SMILES: CN1C(=O)c2ccccc2[S+]([O-])c2ccc(C(=O)NCc3ccc(Cl)cc3)cc21 (racemic)
- AC50 (D(2) dopamine receptor [1]): 141 nM

SMILES: CN(C)CCCNC(=O)c1ccc2c(c1)N(C)C(=O)c1ccccc1[S+]2[O-] (racemic)
- AC50 (D(2) dopamine receptor [1]): 560 nM

SMILES: CN1C(=O)c2ccccc2[S+]([O-])c2ccc(C(=O)NCCN3CCCCC3)cc21 (racemic)
- AC50 (D(2) dopamine receptor [1]): 112 nM

SMILES: CCN1C(=O)c2ccccc2[S+]([O-])c2ccc(C(=O)Nc3ccc(OC)cc3)cc21 (racemic)
- AC50 (D(2) dopamine receptor [1]): 141 nM

SMILES: COc1ccc(NC(=O)c2ccc3c(c2)N(C)C(=O)c2ccccc2[S+]3[O-])cc1 (racemic)
- AC50 (D(2) dopamine receptor [1]): 353 nM

SMILES: CN1C(=O)c2ccccc2[S@+]([O-])c2ccc(C(=O)NCCN3CCCC3)cc21
- AC50 (D(2) dopamine receptor [1]): 70 nM
- AC50 (D(2) dopamine receptor [2]): 363 nM
- AC50 (D(3) dopamine receptor [3]): 4570 nM
- Ki (D(2) dopamine receptor [4]): 210 nM
- Ki (D(3) dopamine receptor [5]): 350 nM
- Ratio (CHO): 12.6
- Ratio Ki (HEK293): 1.7

SMILES: CN1C(=O)c2ccccc2[S@+]([O-])c2ccc(C(=O)NCc3ccc(Br)cc3)cc21
- AC50 (D(2) dopamine receptor [1]): 89 nM
- AC50 (D(2) dopamine receptor [2]): 1020 nM
- AC50 (D(3) dopamine receptor [3]): 4570 nM
- Ki (D(2) dopamine receptor [4]): 240 nM
- Ki (D(3) dopamine receptor [5]): 370 nM
- Ratio (CHO): 4.5
- Ratio Ki (HEK293): 1.5

SMILES: CCN1C(=O)c2ccccc2[S+]([O-])c2ccc(C(=O)NCCc3ccc(OC)cc3)cc21 (racemic)
- AC50 (D(2) dopamine receptor [1]): 353 nM

The next lines start with results.

- AC50 (D(2) dopamine receptor [1]): 353 nM
SMILES: CCN1C(=O)c2ccccc2[S+]([O-])c2ccc(C(=O)NCc3ccc(C(C)(C)C)cc3)cc21 (racemic)

- AC50 (D(2) dopamine receptor [1]): 887 nM
SMILES: CCN1C(=O)c2ccccc2[S+]([O-])c2ccc(C(=O)Nc3ccccc3)cc21 (racemic)

- AC50 (D(2) dopamine receptor [1]): 353 nM
SMILES: CCN1C(=O)c2ccccc2[S+]([O-])c2ccc(C(=O)NCc3ccc(S(C)(=O)=O)cc3)cc21 (racemic)

- AC50 (D(2) dopamine receptor [1]): 509 nM
SMILES: CCN1C(=O)c2ccccc2[S+]([O-])c2ccc(C(=O)NCc3ccc(Cl)cc3)cc21 (racemic)

- AC50 (D(2) dopamine receptor [1]): 560 nM
SMILES: CCN1C(=O)c2ccccc2[S+]([O-])c2ccc(C(=O)NC(C)c3ccccc3)cc21 (racemic)

- AC50 (D(2) dopamine receptor [1]): 112 nM
- AC50 (D(2) dopamine receptor [2]): 257 nM
- AC50 (D(3) dopamine receptor [3]): 1620 nM
- Ki (D(2) dopamine receptor [4]): 23 nM
- Ki (D(3) dopamine receptor [5]): 130 nM
SMILES: CCN1C(=O)c2ccccc2[S@+]([O-])c2ccc(C(=O)NCc3ccc(C#N)cc3)cc21
- Ratio (CHO): 6.3
- Ratio Ki (HEK293): 5.7

- AC50 (D(2) dopamine receptor [1]): 4460 nM
SMILES: CCN1C(=O)c2ccccc2[S+]([O-])c2ccc(C(=O)NCc3ccccc3OC)cc21 (racemic)

- AC50 (D(2) dopamine receptor [1]): 8870 nM
SMILES: COc1ccc(CNC(=O)c2ccc3c(c2)N(Cc2ccccc2)C(=O)c2ccccc2[S+]3[O-])cc1 (racemic)

- AC50 (D(2) dopamine receptor [1]): 445 nM
SMILES: CCN1C(=O)c2ccccc2[S+]([O-])c2ccc(C(=O)NCc3ccccc3)cc21 (racemic)

- AC50 (D(2) dopamine receptor [1]): 705 nM
SMILES: CCCN1C(=O)c2ccccc2[S+]([O-])c2ccc(C(=O)NCc3ccc(OC)cc3)cc21 (racemic)

- AC50 (D(2) dopamine receptor [1]): 141 nM
SMILES: CCN1C(=O)c2ccccc2[S+]([O-])c2ccc(C(=O)NCc3ccc(C(F)(F)F)cc3)cc21 (racemic)
